# In ChEMBL document CHEMBL1152917, “Benzothiophene piperazine and piperidine urea inhibitors of fatty acid amide hydrolase (FAAH)” (2009):
# The source made the active and inactive calls.
# Tests used:
# [1] = molecular target: T1, Fatty-acid amide hydrolase 1 (Rattus norvegicus) (UniProt P97612); assay: Ratio of Kinact to Ki for histidine6-tagged rat FAAH
# T1 sequence (whole entry): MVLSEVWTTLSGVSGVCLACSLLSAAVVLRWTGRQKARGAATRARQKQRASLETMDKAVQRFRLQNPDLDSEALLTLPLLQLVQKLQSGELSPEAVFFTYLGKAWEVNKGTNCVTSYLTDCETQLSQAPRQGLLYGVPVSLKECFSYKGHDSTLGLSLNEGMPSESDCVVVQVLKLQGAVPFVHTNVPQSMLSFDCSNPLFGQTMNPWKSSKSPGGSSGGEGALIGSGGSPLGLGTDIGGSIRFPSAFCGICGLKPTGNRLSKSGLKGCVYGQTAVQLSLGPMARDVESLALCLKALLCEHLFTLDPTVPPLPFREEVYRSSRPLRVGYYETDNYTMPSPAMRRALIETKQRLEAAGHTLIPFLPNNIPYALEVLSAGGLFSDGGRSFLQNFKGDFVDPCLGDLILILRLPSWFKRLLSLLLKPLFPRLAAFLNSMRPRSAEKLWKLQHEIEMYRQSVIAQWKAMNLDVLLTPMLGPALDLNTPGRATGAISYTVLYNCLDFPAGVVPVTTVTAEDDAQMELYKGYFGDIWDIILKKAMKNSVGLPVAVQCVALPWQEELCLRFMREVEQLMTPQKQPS
# Summary of the method: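 Rat FAAH construct: aa 30–579, N-terminal transmembrane-deleted, N-terminal His6 tag, E. coli-expressed and purified to >95% purity. Activity read by a GDH-coupled enzyme assay in 384-well plates. Second-order kinact/Ki was derived from the linear slope of kobs versus [I], correcting with (1+[S]/Km).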
# [2] = test system: Rattus norvegicus; assay: Antihyperalgesic activity in complete Freund's adjuvant-induced rat inflammatory pain model assessed as reduction in mechanical allodynia after 4 hrs postdosing; type: functional
# Summary of the method: (§1)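 Rat CFA inflammatory pain model: complete Freund's adjuvant injected subcutaneously into hind paw plantar surface; testing at day 5 post-injection. Compound given ip at 3, 10 and 30 mg/kg; naproxen 10 mg/kg ip as reference. Mechanical paw weight threshold measured 4 h after dosing, compared with vehicle group; n = 8 rats/group.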
# [3] = molecular target: T2, Fatty-acid amide hydrolase 1 (Mus musculus) (UniProt O08914); assay: Inhibition of histidine6-tagged FAAH from mouse liver proteomes at 10 to 100 uM
# T2 sequence (whole entry): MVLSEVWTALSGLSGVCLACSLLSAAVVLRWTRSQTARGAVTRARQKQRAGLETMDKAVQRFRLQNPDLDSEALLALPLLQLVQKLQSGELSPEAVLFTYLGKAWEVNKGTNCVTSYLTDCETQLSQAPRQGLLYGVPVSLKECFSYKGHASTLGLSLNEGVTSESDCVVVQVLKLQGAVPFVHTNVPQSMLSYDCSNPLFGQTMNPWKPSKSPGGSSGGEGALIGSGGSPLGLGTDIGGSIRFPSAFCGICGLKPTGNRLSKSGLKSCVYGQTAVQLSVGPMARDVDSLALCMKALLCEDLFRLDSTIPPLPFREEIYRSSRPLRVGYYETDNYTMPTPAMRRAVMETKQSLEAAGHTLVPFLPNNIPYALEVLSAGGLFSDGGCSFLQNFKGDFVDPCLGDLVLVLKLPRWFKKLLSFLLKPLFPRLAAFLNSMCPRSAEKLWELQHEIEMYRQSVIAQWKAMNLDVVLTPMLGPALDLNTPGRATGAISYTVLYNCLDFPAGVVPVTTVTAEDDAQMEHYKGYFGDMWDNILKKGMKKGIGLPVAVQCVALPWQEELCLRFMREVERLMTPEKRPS
# Summary of the method: (§2)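 Competitive activity-based protein profiling with FP probe labeling of serine hydrolases. Proteomes used: soluble mouse liver, mouse kidney, human liver and human heart, plus human brain membrane. Compounds tested at 100 μM, reference at 10 and 100 μM. Inhibited bands were read by gel; FAAH and off-target labeling were judged by band loss.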
# [4] = test system: Rattus norvegicus; assay: Antihyperalgesic activity in complete Freund's adjuvant-induced rat inflammatory pain model assessed as reduction in mechanical allodynia at 10 mg/kg, ip; type: functional, organism-based; design: dose 10 mg/kg; summary of the method: as §1
# [5] = molecular target: T3, Fatty-acid amide hydrolase 1 (Homo sapiens) (UniProt O00519); assay: Inhibition of histidine6-tagged FAAH from human heart proteomes at 10 to 100 uM; summary of the method: as §2
# T3 sequence (whole entry): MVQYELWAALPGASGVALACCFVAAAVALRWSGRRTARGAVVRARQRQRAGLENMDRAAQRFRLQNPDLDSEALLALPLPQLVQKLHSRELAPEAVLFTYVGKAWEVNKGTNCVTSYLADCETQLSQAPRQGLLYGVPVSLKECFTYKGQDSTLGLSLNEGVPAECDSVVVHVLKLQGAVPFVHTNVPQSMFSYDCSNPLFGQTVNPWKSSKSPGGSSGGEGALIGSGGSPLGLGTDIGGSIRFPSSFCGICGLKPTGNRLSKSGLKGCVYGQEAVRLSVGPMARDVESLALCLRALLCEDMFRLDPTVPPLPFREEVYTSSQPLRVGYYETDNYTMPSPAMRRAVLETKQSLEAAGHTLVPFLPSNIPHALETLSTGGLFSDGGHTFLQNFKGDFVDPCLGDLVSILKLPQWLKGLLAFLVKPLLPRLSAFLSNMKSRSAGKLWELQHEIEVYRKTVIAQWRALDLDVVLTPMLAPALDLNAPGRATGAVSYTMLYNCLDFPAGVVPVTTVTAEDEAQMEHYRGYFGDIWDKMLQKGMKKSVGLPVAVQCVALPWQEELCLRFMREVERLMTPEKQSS
# [6] = molecular target: T3, Fatty-acid amide hydrolase 1 (Homo sapiens); assay: Ratio of Kinact to Ki for histidine6-tagged human FAAH
# Summary of the method: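 Human FAAH construct: aa 32–579, N-terminal transmembrane-deleted, N-terminal His6 tag, expressed in E. coli and purified to >95% by SDS–PAGE. Potency measured as kinact/Ki in a GDH-coupled FAAH assay in 384-well format. kobs was plotted against [I]; kinact/Ki came from the slope kinact/[Ki(1+[S]/Km)].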
# [7] = molecular target: T3, Fatty-acid amide hydrolase 1 (Homo sapiens); assay: Inhibition of histidine6-tagged FAAH from human brain proteomes at 10 to 100 uM; summary of the method: as §2
# [8] = molecular target: T2, Fatty-acid amide hydrolase 1 (Mus musculus); assay: Inhibition of histidine6-tagged FAAH from mouse kidney proteomes at 10 to 100 uM; type: tissue-based; summary of the method: as §2
# [9] = molecular target: T3, Fatty-acid amide hydrolase 1 (Homo sapiens); assay: Inhibition of histidine6-tagged FAAH from human liver proteomes at 10 to 100 uM; summary of the method: as §2
Ratio [1],inhibition [3],inhibition [5],Ratio [6],inhibition [7],inhibition [8],inhibition [9],Structure (SMILES),Activity [2],minimal effective dose ([2]; read-out: MED),Activity [4]
1060 M⁻¹ s⁻¹,Active,Active,< 10 M⁻¹ s⁻¹,Active,Active,Active,COc1ccc(NC(=O)N2CCN(Cc3sc4ccccc4c3C)CC2)cn1,Dose-dependent effect,10 mg/kg,Active
729 M⁻¹ s⁻¹,Active,Active,4470 M⁻¹ s⁻¹,Active,Active,Active,Cc1c(CC2CCN(C(=O)Nc3cccnc3)CC2)sc2ccc(F)cc12,–,–,–
